# An excerpt weighted towards active compounds, which were near 12% of everything screened.
# ABCG2 inh: ABCG2 efflux pump inhibitors, primary screen, multiplex with ABCB1, IgMXP3 cells, flow cytometry. inhibition, % at 6.6 µM. AID 1325, 2008. hit rate 0.1% among 190,000. JC-1 efflux. Broad substrate specificity ATP-binding cassette transporter ABCG2 (Homo sapiens), Q9UNQ0;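 active = inhibition above 80%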;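 note: 0% = DMSO and 100% = nicardipine control wells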
#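 Assay system – ABCG2 IgMXP3 and barcoded ABCB1 CCRF-Adr cell mix · Input – 3 million cells/mL in well · Reagent – JC-1 fluorescent substrate · Compound – single test compound dose, 6.6 µM final · Timing – 10 min exposure at 25 °C with rotation, no wash · Detection – flow cytometry of retained JC-1 fluorescence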
# RAM network inh: inhibitors of the yeast RAM network, primary screen, dse1pr::URA3 reporter, 5-FOA selection; S. cerevisiae dse1pr::URA3 reporter, 5-FOA growth OD615, 2 d; analog-sensitive cbk1-as2 kinase mutant strain; inhibition, % at 50 µM; hit rate 1.8% among 190,000; AID 868, 2007;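 active = inhibition above a set limit, 3 SD over mean compound inhibition, cut at about 8.4% in these data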;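 note: 0% = DMSO-only wells with no growth and 100% = 10 µM 1-NA-PP1 full growth; inhibition rescues growth on 5-FOA so higher OD means more RAM inhibition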
# ABCB1 inh: ABCB1 efflux pump inhibitors, primary screen, cell-based, multiplex, flow cytometry, ABCG2 counter-screen. AID 1326, 2008. ATP-dependent translocase ABCB1 (Homo sapiens), P08183. inhibition, % at 6.6 µM. CCRF-Adr cells, JC-1 efflux. hit rate 0.067% among 190,000; in the data active = inhibition above about 40%;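 note: 0% = vehicle and 100% = reference inhibitor; higher value means more JC-1 retained so stronger ABCB1 efflux block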
# L major viab: Leishmania major promastigote growth inhibition, primary screen; AID 1063, 2008; Leishmania major promastigotes, resazurin fluorescence viability; inhibition, % at 10 µM; hit rate 9% among 200,000; in the data active = inhibition above about 50%;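 note: promastigotes grown with compound for 44 hours at 28 °C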
# WT yeast gro inh: growth inhibition of WT strain, primary screen, mitochondrial fusion inhibitor project, WT and mutant strains, chemical genetic; AID 1362, 2008; inhibition, % at 10 µM; hit rate 2.1% among 190,000; mitochondrial fusion phenotypic screen; in the data active = inhibition above about 58%; tested in S. cerevisiae
# * = called active by the depositor; . = no result shown.
SMILES,ABCG2 inh,RAM network inh,ABCB1 inh,L major viab,WT yeast gro inh
CCOC(=O)C1CCC(CNCc2ccc(Cl)cc2)CC1 (configuration not stated),-1,0,0,92*,20
N#CCCn1cc(/C=N/NC(=O)c2ccncc2)c(-c2ccc(F)cc2)n1,34,-1,1,1,-32
O=C(Nc1ccc(Cl)cc1)OCc1cc(-c2ccccc2Cl)on1,9,7,1,-7,14
CCOC(=O)C1CCN(CCC(=O)Nc2cccc(Cl)c2C)CC1,1,3,1,94*,3
Cc1ccc(C(=O)Nc2ccc(C)c(S(=O)(=O)Nc3ccccc3Cl)c2)s1,5,4,1,84*,70*
CN1CCN(c2ncnc3c2cnn3-c2ccc(Cl)cc2)CC1,5,0,0,88*,22
CCOC(=O)c1c(C)n(-c2ccc(C)cc2)c2ccc(OCC(O)CN3CCN(C)CC3)cc12 (configuration not stated),0,-1,2,100*,92*
CCCn1c(O)c(N=NC(=O)c2ccco2)c2ccccc21,28,1,3,68*,46
CCCC(=O)Nc1cccc(C(=O)Nc2ccccc2OCC)c1,19,-1,1,13,18
COc1ccccc1CCNC(=O)/C(=C/c1cccnc1)NC(=O)c1ccccc1,5,3,2,9,10
CN1CCN(Cc2c(O)ccc3occ(C(=O)c4ccccc4)c23)CC1,3,-1,1,5,11
Brc1ccc(C2C3=C(Nc4ncnn42)c2ccccc2OC3c2ccncc2)cc1 (configuration not stated),3,2,1,75*,10
O=C(CCC1CCCN(c2ncccn2)C1)NCc1ccc(F)c(F)c1 (configuration not stated),4,3,0,-7,6
O=C(NNC(=S)Nc1ccc(Cl)c(Cl)c1)c1ccccn1,0,2,-1,96*,6
CCOc1ccc(OCCOCCn2ccnc2)cc1,2,1,1,-2,.
CN(C)C(=O)C1C2NC(=S)N(c3cccc(Cl)c3)C1(C)Oc1ccc(Cl)cc12 (configuration not stated),-1,2,0,7,-10
O=C(Nc1cccc(Cl)c1)C1C2CCC3C(CCC21)C3(Cl)Cl (configuration not stated),-5,1,0,16,80*
Cc1cccc(Cn2c(Cc3ccccc3)nc3ccccc32)c1,28,2,2,92*,72*
CC(C)c1ccc(C2CC(=O)c3cnc(N4CCc5ccccc5C4)nc3C2)cc1 (configuration not stated),1,3,0,-3,58*
CCOc1ccc2nc(NCCNC(=S)NCCCN(C)C)c(C#N)cc2c1,2,2,0,56*,2
COc1cccc(C(=O)NC(=S)N2CCN(c3ccc(C(F)(F)F)cc3[N+](=O)[O-])CC2)c1,18,4,7,51*,-7
CCc1cccc(C)c1NC(=O)CO/N=C(\N)CC(=O)NC1CCCCC1,2,1,1,-7,-5
COC(=O)Cn1ccc(-c2ccc(Cl)cc2)c(C#N)c1=O,16,1,0,-12,-8
CCOc1ccccc1N1CCN(C(=O)/C=C/c2cccc([N+](=O)[O-])c2)CC1,3,0,0,6,10
O=C1N(CN2CCN(Cc3ccccc3)CC2)c2ccccc2C12OCCCO2,0,1,0,0,-9
CCCn1c(SCC(=O)N2CC(=O)Nc3ccccc32)nc2ccccc21,-1,0,0,-4,7
Cc1cc(OCCCn2ccnc2)ccc1C(C)C,5,-1,0,99*,56
Cc1ccc(Cl)cc1N1CCN(C(=O)CN(c2ccccc2)S(=O)(=O)N(C)C)CC1,4,3,1,18,5
C=CCOc1ccccc1CN1CCCC(CCC(=O)N(C)CCc2ccccn2)C1 (configuration not stated),-1,0,-1,24,0
